From ChEMBL document CHEMBL1240337, “Identification of proteases that regulate erythrocyte rupture by the malaria parasite Plasmodium falciparum” (Nat Chem Biol, 2008)
Activity calls are given as the source filed them. No cut-off for these calls is given here.

Legend:
[1] = molecular target: T1, Protease, putative (Plasmodium falciparum 3D7) (UniProt Q8I1Y2); assay: Inhibition of Plasmodium falciparum 3D7 PFD0230c-mediated rupture of infected human red blood cells at 1 to 100 uM after 24 hrs by propidium iodide staining-based FACS analysis
T1 sequence (whole entry): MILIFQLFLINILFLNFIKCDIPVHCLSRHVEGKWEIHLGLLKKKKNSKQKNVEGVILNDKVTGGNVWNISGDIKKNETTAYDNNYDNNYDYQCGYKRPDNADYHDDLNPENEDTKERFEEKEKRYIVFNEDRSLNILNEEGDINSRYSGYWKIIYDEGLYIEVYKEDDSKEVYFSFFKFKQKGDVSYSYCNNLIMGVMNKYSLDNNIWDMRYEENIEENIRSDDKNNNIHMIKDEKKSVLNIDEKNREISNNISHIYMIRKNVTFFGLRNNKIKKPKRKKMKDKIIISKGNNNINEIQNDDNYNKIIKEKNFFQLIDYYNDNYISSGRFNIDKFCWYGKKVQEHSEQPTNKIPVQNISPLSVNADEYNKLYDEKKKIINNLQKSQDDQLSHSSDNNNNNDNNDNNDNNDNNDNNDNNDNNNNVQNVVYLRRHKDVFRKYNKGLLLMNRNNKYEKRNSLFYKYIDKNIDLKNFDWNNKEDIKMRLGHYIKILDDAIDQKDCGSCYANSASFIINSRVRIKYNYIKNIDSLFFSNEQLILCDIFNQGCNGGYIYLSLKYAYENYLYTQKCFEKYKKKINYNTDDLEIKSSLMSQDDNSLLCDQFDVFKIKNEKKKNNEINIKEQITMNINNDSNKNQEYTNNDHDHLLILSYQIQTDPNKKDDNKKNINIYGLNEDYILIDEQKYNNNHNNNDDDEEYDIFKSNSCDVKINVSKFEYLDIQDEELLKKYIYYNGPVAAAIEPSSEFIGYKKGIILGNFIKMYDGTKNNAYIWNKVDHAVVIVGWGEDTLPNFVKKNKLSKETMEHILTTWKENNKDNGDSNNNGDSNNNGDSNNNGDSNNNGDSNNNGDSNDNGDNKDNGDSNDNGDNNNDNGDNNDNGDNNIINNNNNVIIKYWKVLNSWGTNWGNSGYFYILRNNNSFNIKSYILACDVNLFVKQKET
Summary of the method: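 Schizonts at 36 h post invasion treated in triplicate with 1–100 µM inhibitor for 24 h, then propidium iodide stained and analyzed by flow cytometry. Schizont accumulation is expressed as fold increase over the DMSO control.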

[2] = molecular target: T2, Cysteine proteinase falcipain-1 (Plasmodium falciparum 3D7) (UniProt Q8I6V0); assay: Inhibition of Plasmodium falciparum 3D7 falcipain-1 by fluorescence spectrophotometry
T2 sequence (whole entry): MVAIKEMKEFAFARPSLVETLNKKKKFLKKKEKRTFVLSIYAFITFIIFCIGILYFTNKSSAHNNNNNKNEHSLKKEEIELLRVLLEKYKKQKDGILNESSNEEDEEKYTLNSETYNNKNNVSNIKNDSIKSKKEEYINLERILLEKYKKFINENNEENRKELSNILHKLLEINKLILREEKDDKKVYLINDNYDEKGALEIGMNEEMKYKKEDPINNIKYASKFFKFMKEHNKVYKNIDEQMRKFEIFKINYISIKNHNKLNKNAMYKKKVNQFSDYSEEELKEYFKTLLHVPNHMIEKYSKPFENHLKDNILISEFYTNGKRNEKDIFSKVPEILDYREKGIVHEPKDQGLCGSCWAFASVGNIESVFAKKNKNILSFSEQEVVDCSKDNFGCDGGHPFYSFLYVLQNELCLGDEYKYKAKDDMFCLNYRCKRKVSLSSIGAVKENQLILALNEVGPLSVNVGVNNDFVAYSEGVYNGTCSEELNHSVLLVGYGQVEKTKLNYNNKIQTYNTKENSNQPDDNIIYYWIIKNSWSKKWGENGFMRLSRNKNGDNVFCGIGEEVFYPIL

[3] = molecular target: T3, Falcipain-3 (Plasmodium falciparum 3D7) (UniProt Q8IIL0); assay: Inhibition of Plasmodium falciparum 3D7 falcipain-3 by fluorescence spectrophotometry
T3 sequence (whole entry): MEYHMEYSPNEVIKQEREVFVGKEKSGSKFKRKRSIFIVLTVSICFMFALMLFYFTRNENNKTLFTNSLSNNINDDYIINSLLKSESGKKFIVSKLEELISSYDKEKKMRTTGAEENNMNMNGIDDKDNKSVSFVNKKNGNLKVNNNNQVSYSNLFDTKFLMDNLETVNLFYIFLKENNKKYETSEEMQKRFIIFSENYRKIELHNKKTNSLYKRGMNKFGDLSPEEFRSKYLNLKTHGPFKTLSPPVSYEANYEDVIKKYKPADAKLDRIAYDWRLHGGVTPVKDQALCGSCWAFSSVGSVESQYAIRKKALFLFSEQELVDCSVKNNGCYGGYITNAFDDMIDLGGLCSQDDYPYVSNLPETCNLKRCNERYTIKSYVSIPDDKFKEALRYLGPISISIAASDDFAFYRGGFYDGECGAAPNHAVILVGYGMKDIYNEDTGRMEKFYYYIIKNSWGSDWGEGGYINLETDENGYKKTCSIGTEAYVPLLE

Plasmodium falciparum [4] = assay: Inhibition of Plasmodium falciparum 3D7 falcipain-2 by fluorescence spectrophotometry
[5] = molecular target: T1, Protease, putative (Plasmodium falciparum 3D7); assay: Inhibition of Plasmodium falciparum 3D7 PFD0230c-mediated SERA5 processing at 1 1 to 100 uM after 6 to 8 hrs by SDS-PAGE
Summary of the method: (§1)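 Percoll-enriched schizonts (36–40 h post invasion) treated with inhibitor for 6–8 h in serum-free RPMI. Medium run on 8% SDS-PAGE; schizont pellet solubilized in SDS loading buffer. SERA5 detected by western blot with a monoclonal recognizing the P50 product; PfSUB1 detected with antisera.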

[6] = molecular target: T1, Protease, putative (Plasmodium falciparum 3D7); assay: Inhibition of Plasmodium falciparum 3D7 PFD0230c-mediated rupture of infected human red blood cells at 10 uM after 24 hrs by giemsa staining
Summary of the method: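 Giemsa-stained thin blood films were read from schizonts exposed at 36 h post invasion to 10 µM inhibitor, to assess rupture and morphology.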

Plasmodium falciparum [7] = assay: Inhibition of Plasmodium falciparum SUB1-mediated SERA5 processing at 1 1 to 100 uM after 6 to 8 hrs by SDS-PAGE; summary of the method: as §1
[8] = molecular target: T4, Probable cathepsin C (Plasmodium falciparum 3D7) (UniProt Q8IIJ9); assay: Inhibition of Plasmodium falciparum 3D7 cathepsin C by fluorescence spectrophotometry
T4 sequence (whole entry): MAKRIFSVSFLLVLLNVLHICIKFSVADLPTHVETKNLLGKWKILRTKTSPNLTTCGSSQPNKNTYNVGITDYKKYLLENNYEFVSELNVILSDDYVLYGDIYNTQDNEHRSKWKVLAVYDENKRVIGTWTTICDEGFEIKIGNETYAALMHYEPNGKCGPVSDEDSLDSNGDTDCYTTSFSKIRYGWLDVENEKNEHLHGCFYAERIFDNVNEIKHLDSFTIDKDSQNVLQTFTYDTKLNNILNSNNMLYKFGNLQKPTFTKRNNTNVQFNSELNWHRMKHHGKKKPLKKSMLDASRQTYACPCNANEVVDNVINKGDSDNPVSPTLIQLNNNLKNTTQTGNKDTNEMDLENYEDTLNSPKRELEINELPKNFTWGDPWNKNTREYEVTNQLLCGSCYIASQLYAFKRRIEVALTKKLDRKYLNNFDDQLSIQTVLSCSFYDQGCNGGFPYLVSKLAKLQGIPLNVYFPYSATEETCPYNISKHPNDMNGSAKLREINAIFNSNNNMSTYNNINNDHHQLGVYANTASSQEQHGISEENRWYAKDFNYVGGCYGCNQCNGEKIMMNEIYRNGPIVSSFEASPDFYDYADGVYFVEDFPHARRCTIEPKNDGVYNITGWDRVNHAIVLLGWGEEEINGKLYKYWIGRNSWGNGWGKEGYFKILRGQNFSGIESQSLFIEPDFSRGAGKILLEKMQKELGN

[9] = Cytotoxicity against african green monkey BSC1 cells after 24 hrs by celltiter glo assay; format: cell-based; details: chlorocebus aethiops, bsc-1, 24 h
Summary of the method: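 BSC-1 African green monkey kidney epithelial cells exposed to compounds; viability read by CellTiter-Glo luminescence.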

Plasmodium falciparum [10] = assay: Antiplasmodial activity against Plasmodium falciparum schizont infected in human erythrocytes assessed as effect on schizont morphology at 1 to 100 uM after 24 by propidium iodide staining-based FACS analysis; format: functional, organism-based
[11] = Inhibition of Plasmodium falciparum SUB1 by fluorescence spectrophotometry
Summary of the method: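 Recombinant PfSUB1 cleavage of the fluorogenic peptide substrate pepF1-6R measured over a range of inhibitor concentrations. IC50 taken from the curve fit.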

Plasmodium falciparum [12] = assay: Antiplasmodial activity against Plasmodium falciparum schizont infected in human erythrocytes assessed as effect on parasite ring-to-schizont morphology at 1 to 100 uM after 24 by propidium iodide staining-based FACS analysis; format: functional, organism-based
Plasmodium falciparum [13] = assay: Antiplasmodial activity against Plasmodium falciparum schizont infected in human erythrocytes assessed as blockade of parasite-mediated rupture of erythrocytes after 24 by propidium iodide staining-based FACS analysis; format: functional, organism-based
Summary of the method: (§2)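 Synchronous early schizonts (~36 h post invasion) exposed to inhibitor for 24 h at 37 °C. Cells fixed in 0.05% glutaraldehyde/PBS overnight at 4 °C, permeabilized with 0.25% Triton X-100 and stained with propidium iodide. Flow cytometry gated ring and schizont populations as fractions of total parasitemia, normalized to averaged DMSO wells. Triplicate runs.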

Plasmodium falciparum [14] = assay: Antiplasmodial activity against Plasmodium falciparum schizont infected in human erythrocytes assessed as inhibition of ring-stage parasite growth at 1 to 100 uM after 24 by propidium iodide staining-based FACS analysis; format: functional, organism-based
Plasmodium falciparum [15] = assay: Displacement of JCP104 from Plasmodium falciparum SUB1 at 50 uM by SDS-PAGE
Plasmodium falciparum [16] = assay: Inhibition of Plasmodium falciparum SUB1-mediated rupture of infected human red blood cells at 50 uM after 24 hrs by propidium iodide staining-based FACS analysis
Summary of the method: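 Early schizonts (~36 h post invasion) given 50 µM compound (final) for 24 h at 37 °C, then glutaraldehyde-fixed, Triton-permeabilized and propidium iodide stained. Flow cytometric schizont fraction normalized to DMSO controls.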

[17] = molecular target: T1, Protease, putative (Plasmodium falciparum 3D7); assay: Inhibition of Plasmodium falciparum 3D7 PFD0230c-mediated rupture of infected human red blood cells after 24 hrs by propidium iodide staining-based FACS analysis; summary of the method: as §2
[18] = molecular target: T1, Protease, putative (Plasmodium falciparum 3D7); assay: Inhibition of Plasmodium falciparum 3D7 PFD0230c by fluorescence spectrophotometry
[19] = molecular target: T5, Preprocathepsin c, putative (Plasmodium falciparum 3D7) (UniProt Q8I0V1); assay: Inhibition of Plasmodium falciparum 3D7 PFL2290w by fluorescence spectrophotometry
T5 sequence (whole entry): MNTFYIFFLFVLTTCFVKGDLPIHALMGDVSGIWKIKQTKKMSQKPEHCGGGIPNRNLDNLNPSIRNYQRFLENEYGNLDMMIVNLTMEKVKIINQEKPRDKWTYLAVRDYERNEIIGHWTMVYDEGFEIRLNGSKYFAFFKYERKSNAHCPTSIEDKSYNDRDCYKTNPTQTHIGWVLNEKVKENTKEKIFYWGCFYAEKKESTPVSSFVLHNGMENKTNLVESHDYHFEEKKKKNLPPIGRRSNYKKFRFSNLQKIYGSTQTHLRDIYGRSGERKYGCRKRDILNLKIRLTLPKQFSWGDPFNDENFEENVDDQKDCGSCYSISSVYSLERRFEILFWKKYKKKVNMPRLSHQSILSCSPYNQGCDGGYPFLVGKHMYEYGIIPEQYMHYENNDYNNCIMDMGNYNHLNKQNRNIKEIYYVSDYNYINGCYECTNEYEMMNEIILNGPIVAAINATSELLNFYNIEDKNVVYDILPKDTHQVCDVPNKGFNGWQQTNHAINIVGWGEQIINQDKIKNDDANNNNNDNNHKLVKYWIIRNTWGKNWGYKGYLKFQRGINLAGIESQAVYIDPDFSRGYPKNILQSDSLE

In the case of `O=C(N[C@H](/C=C/S(=O)(=O)c1ccccc1)CCc1ccccc1)C1CCCN1` (stereo not given in full), the inhibition [1] is reported as “inactive”, the inhibition [2] is reported as “Active” and the inhibition [3] is reported as “inactive”. For the same compound, the inhibition (Plasmodium falciparum [4]) was “inactive”, the inhibition [5] was “Active” and the inhibition [6] was “inactive”. The inhibition (Plasmodium falciparum [7]) was “Active” and the inhibition [8] was “Active”.

In the case of `O=C(CCCCCNC(=O)CCCC[C@H]1SC[C@H]2NC(=O)N[C@H]21)NCCCCCC(=O)Nc1ccc2c(Cl)c(OCCc3ccccc3)oc(=O)c2c1`, the Activity [9] is reported as “Non-toxic”, the Activity (Plasmodium falciparum [10]) is reported as “inactive” and the IC50 [11] is reported as 18 µM. For the same compound, the Activity (Plasmodium falciparum [12]) was “inactive”, the EC50 (Plasmodium falciparum [13]) was 22 µM and the inhibition (Plasmodium falciparum [14]) was “Active”. For the same compound, the inhibition [5] was “Active” and the inhibition (Plasmodium falciparum [7]) was “Active”.

With `O=C(CCCC[C@H]1SC[C@H]2NC(=O)N[C@H]21)NCCCCCC(=O)Nc1ccc2c(Cl)c(OCCc3ccccc3)oc(=O)c2c1` the Activity (Plasmodium falciparum [15]) was “Active”, the Activity (Plasmodium falciparum [16]) was “Active” and the inhibition (Plasmodium falciparum [16]) was “Active”.

With `O=C(CCCC[C@H]1SC[C@H]2NC(=O)N[C@H]21)Nc1ccc2c(Cl)c(OCCc3ccccc3)oc(=O)c2c1` the Activity (Plasmodium falciparum [15]) was “Active”, the Activity (Plasmodium falciparum [16]) was “Active” and the inhibition (Plasmodium falciparum [16]) was “Active”.

With `N[C@@H](Cc1ccc(O)c([N+](=O)[O-])c1)C(=O)N[C@H](/C=C/S(=O)(=O)c1ccccc1)CCc1ccccc1` the inhibition [17] was “Dose-dependent effect”, the inhibition [5] was “Active” and the inhibition [6] was “Active”. The inhibition (Plasmodium falciparum [7]) was “Active” and the inhibition [18] was “Active”.

With `CCOC(=O)[C@H]1O[C@@H]1C(=O)N[C@H](C(=O)NCCc1ccc(O)cc1)[C@@H](C)CC` the inhibition [6] was “Active”.

For `NC(=O)[C@H](Cc1ccc(O)cc1)NC(=O)CCCCCCCCCCS(=O)(=O)/C=C/[C@H](CCc1ccccc1)NC(=O)[C@@H](N)Cc1ccc(O)c([N+](=O)[O-])c1`, the inhibition [19] was “Active” and the inhibition [8] was “Active”.
